This note sets out measurements from ChEMBL document CHEMBL4364270, “Structure-activity relationship studies on Bax activator SMBA1 for the treatment of ER-positive and triple-negative breast cancer” (Eur J Med Chem, 2019).

Experiment [1] deals with MCF7. Nature of the experiment: Antiproliferative activity against ER-positive human MCF7 cells assessed as reduction in cell growth incubated for 48 hrs by MTT assay. The experiment is classed as functional, cell-based. To be noted: MCF7, 48 h. Summed up:
(§1)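 MTT viability: MCF-7 and MDA-MB-231 seeded 1×10^4 cells/well, exposed to DMSO or 0.01-100 μM for 48 h; MTT (5 mg/mL in PBS) added 4 h, formazan dissolved in DMSO, OD 550 nm; quadruplicate wells; IC50 fitted for compounds giving >50% inhibition at 10 µM; at least three independent experiments.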

The test system of the next experiment is MDA-MB-468. Nature of the experiment: Antiproliferative activity against triple negative human MDA-MB-468 cells assessed as reduction in cell growth incubated for 72 hrs by MTT assay. The experiment is classed as functional, cell-based. Conditions: MDA-MB-468, 72 h. The method, boiled down:
(§2)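 MTT viability after 72 h exposure at indicated concentrations; cells seeded at 1×10^3 cells/well (T47D, MDA-MB-468, MCF-10A, MCF-7/ADR) in 96-well plates; quadruplicate wells, independently repeated three times; IC50 as mean ± SE of at least three experiments.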

Experiment [2] concerns MCF7. Kind of experiment: Antiproliferative activity against ER-positive human MCF7 cells assessed as reduction in cell viability at 10 uM incubated for 48 hrs by MTT assay relative to control. Format: functional. To be noted: MCF7, 48 h. Summed up: as §1
On the technique in general: Tetrazolium dyes change colour on reduction, which living cells bring about.

In experiment [3] the test system is MDA-MB-231. Nature of the experiment: Potency index, ratio of SMBA1 IC50 to compound IC50 for antiproliferative activity against triple negative human MDA-MB-231 cells assessed as reduction in cell growth incubated for 48 hrs by MTT assay. The experiment is classed as functional.
Experiment [4] concerns MCF7. Kind of experiment: Antiproliferative activity against adriamycin-resistant human MCF7 cells assessed as reduction in cell growth incubated for 72 hrs by MTT assay. Format: functional, cell-based. The method, boiled down:
as §2

A further experiment concerns T47D. Kind of experiment: Antiproliferative activity against ER-positive human T47D cells assessed as reduction in cell growth at 1 uM incubated for 72 hrs by MTT assay relative to control. The experiment is classed as functional. Summed up:
as §2

Experiment [5] concerns the target Apoptosis regulator BAX (Homo sapiens) (UniProt Q07812). Kind of experiment: Activation of Bax in ER-positive human MCF7 cells assessed as increase in active Bax 6A7 isoform protein level at 5 uM incubated upto 48 hrs by Western blot analysis. The experiment is classed as cell-based. The method, boiled down:
(§3)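 Western blot of MCF-7 (and MDA-MB-231 for cytosolic fractions) cells exposed to 5 μM over 0-48 h; 30 µg protein per lane on SDS-PAGE, PVDF transfer, 5% milk block, overnight primary antibodies (total Bax, p-Bax, active Bax 6A7, cytochrome C), ECL detection; cytosolic fraction used for cytochrome c and Bax.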
(A western blot detects proteins with antibodies after separation by electrophoresis.)

The target is the same in experiment [6]. Nature of the experiment: Activation of Bax in triple-negative human MDA-MB-231 cells assessed as increase in cytosolic cytochrome C level at 5 uM incubated for 48 hrs by Western blot analysis. Format: cell-based. The method, boiled down: as §3
In experiment [7] the test system is MDA-MB-231. Kind of experiment: Induction of apoptosis in triple-negative human MDA-MB-231 cells assessed as upregulation of PARP1 cleavage incubated for 48 hrs by Western blot analysis. Format: functional, cell-based. The method, boiled down:
(§4)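 Western blot: cells harvested after treatment, lysates quantified by Bradford (BSA standard), 30 µg protein resolved by SDS-PAGE, transferred to PVDF, blocked in 5% nonfat milk, probed overnight with anti-PARP-1, anti-cleaved PARP-1 or anti-cyclin D1 (1:1,000) and β-actin loading control; ECL visualization.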

The subject of experiment [8] is MCF7. Kind of experiment: Induction of apoptosis in ER-positive human MCF7 cells assessed as upregulation of caspase3 cleavage incubated for 48 hrs by Western blot analysis. Format: functional, cell-based.
The test system of experiment [9] is MCF7. Nature of the experiment: Induction of apoptosis in ER-positive human MCF7 cells assessed as downregulation of cyclin D1 level incubated for 48 hrs by Western blot analysis. The experiment is classed as functional, cell-based. Summed up:
as §4

SMILES strings stand for the structures. The source made the active and inactive calls. The rule behind the calls is not given here.

Sequence of Apoptosis regulator BAX (Homo sapiens) (Q07812 whole entry, canonical isoform): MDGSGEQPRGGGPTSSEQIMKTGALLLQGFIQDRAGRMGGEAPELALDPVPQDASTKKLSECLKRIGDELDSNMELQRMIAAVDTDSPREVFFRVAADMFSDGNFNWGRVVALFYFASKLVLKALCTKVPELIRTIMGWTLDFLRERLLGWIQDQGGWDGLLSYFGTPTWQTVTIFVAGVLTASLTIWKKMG

As a reminder, the IC50 is the concentration needed to halve the response being measured. The inhibition is the share of the control response that was lost under treatment. Turning to `NCCOc1ncccc1C=C1c2ccccc2-c2ccc([N+](=O)[O-])cc21`, the IC50 with MCF7 [1] turned out to be 60 nM; in the experiment with MDA-MB-468, 1610 nM. In the experiment with MCF7 [2], the inhibition at 10 µM was > 50%. Moreover, the “Ratio IC50” value in the experiment on MDA-MB-231 [3] is 80 - 130. The inhibition entry in the experiment with MCF7 [4] is “Dose-dependent effect”. Moreover, the inhibition at 1 µM in the experiment on T47D was > 50%. Moreover, the result in experiment [5] and in experiment [6] was Active. The Activity entry in the experiment with MDA-MB-231 [7], in the experiment on MCF7 [8] and in the experiment with MCF7 [9] was “Dose-dependent effect” in each case.
